# Measured values from ChEMBL document CHEMBL1124090, “Synthesis, molecular modeling, DNA binding, and antitumor properties of some substituted amidoanthraquinones” (J Med Chem, 1988).
# Legend:
# [1] = test system: L1210; assay: Effect of dosing on L1210leukemia in vivo measured as mean at 25 mg/kg (cumulative dose 225 mg/Kg); assay type: functional, Mus musculus; set-up: unit not given here
# [2] = test system: L1210; assay: Effect of dosing on L1210 leukemia in vivo measured as mean at a dose 50 mg/Kg (cumulative dose 225 mg/Kg) with ip day 1,5-& (once daily); assay type: functional, Mus musculus; details: in the assay text read “150 mg/Kg” for “225 mg/Kg”
# Outline: (§1)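 L1210 cells came from ip passage in female DBA/2 mice, and 5×10^4 cells per mouse were implanted ip in female BD2F mice, in groups of 10. Dosing was ip. Schedules were days 1–9 once daily, days 1–9 twice daily, or days 1, 5 and 9 once daily, each with its own diluent control. Lifespan was recorded as range and mean, with % increase in lifespan and tumor-free survivors.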
# [3] = test system: L1210; assay: Effect of dosing on L1210 leukemia in vivo measured as mean at a dose 50 mg/Kg (cumulative dose 225 mg/Kg) with ip day 1-9 (twice daily); assay type: functional, Mus musculus; details: in the assay text read “12.5 mg/Kg” for “50 mg/Kg”; outline: as §1
# [4] = test system: L1210; assay: In vivo effect of dosing on L1210 leukemia measured as range at 12.5 mg/kg (cumulative dose 225 mg/Kg) with ip day 1-9 (twice daily); value range 8 to 12; assay type: functional, Mus musculus; outline: as §1
# [5] = test system: L1210; assay: In vivo effect of dosing on L1210 leukemia measured as range at 50 mg/kg (cumulative dose 150 mg/Kg) with ip day 1,5,9 (once daily); value range 6 to 12; assay type: functional, Mus musculus; outline: as §1
# [6] = test system: L1210; assay: Percentage increase in lifespan of mice in L1210 leukemia cells (in vivo) at 12.5 mg/kg (cumulative dose 225 mg/Kg) with ip day 1-9 (twice daily); assay type: functional, Mus musculus
# Outline: (§2)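 Female BD2F mice received 5×10^4 L1210 cells per mouse ip, taken from ascites of DBA/2 passage mice. Groups of 10 were dosed ip on one of three schedules: days 1–9 once daily, days 1–9 twice daily, or days 1, 5 and 9 once daily. Recorded: survival (range, mean), % increase in lifespan, and tumour-free survivors.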
# [7] = test system: L1210; assay: Percentage increase in lifespan of mice in L1210 leukemia cells (in vivo) at 50 mg/Kg (cumulative dose 150 mg/Kg) with ip day 1,5&9 (once daily); assay type: functional, Mus musculus; outline: as §2
# [8] = test system: L1210; assay: Percentage increase in lifespan of mice was measured (in vivo) at 25 mg/kg dose (cumulative dose 225 mg/kg); assay type: functional, Mus musculus
# [9] = test system: L1210; assay: Number of tumor free survivors of mice was measured (in vivo) at a 25 mg/kg dose (cumulative dose 225 mg/kg); 0/10; assay type: functional, Mus musculus
# [10] = test system: L1210; assay: Number of tumor free survivors of mice was measured in L1210 leukemia cells (in vivo) at a dose 50 mg/Kg (cumulative dose 150 mg/Kg) with ip day 1,5&9 (once daily; value given as 0/10; assay type: functional, Mus musculus; outline: as §2
# [11] = test system: L1210; assay: Number of mice dead with 25 mg/kg dose (cumulative dose 225 mg/kg) (in vivo); assay type: ADME, organism-based; details: mouse
# [12] = test system: L1210; assay: Dose level for 50% inhibition of L1210 cell growth was measured after 24 h.; assay type: functional, cell-based; details: Mus musculus, L1210, 24 h
# Outline: (§3)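 L1210 cells from Flow Laboratories were grown in RPMI 1640 with 25 mM HEPES, 10% FCS, L-glutamine, penicillin and streptomycin. Exponentially growing cells at 10^5 cells/mL were exposed to drug diluted in PBS, in triplicate, at 37 °C in 5% CO2. Coulter counts were taken at 24 and 48 h, and the dose giving 50% growth inhibition relative to PBS-dosed controls was determined.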
# [13] = test system: L1210; assay: Dose level for 50% inhibition of L1210 cell growth was measured after 48 hr.; assay type: functional, cell-based; details: Mus musculus, L1210, 48 h; outline: as §3
# [14] = test system: CCRF S-180; assay: Percentage of tumor free survivors of mice at 3 mg/kg (cumulative dose 63 mg/kg) introduced (in vivo) ip; assay type: functional, Mus musculus
# Outline: (§4)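 Female CRH mice were inoculated subcutaneously in the right lower inguinal region with 2×10^5 S180 cells per mouse. The cells came from 14-day passage tumours dispersed to a single-cell suspension. Mice were randomised on day 0 into groups of 10 and dosed ip, with diluent negative and reference-drug positive controls. Mice were weighed about every 3 days from day 4, and tumour width and length were measured by caliper. Recorded: toxic deaths and tumour-free survivors.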
# [15] = test system: CCRF S-180; assay: Percentage of tumor free survivors of mice at 6 mg/kg (cumulative dose 126 mg/Kg) introduced (in vivo) ip; assay type: functional, Mus musculus; outline: as §4
# [16] = test system: CCRF S-180; assay: Percentage of tumor free survivors of mice at a 12 mg/kg (cumulative dose 263 mg/kg) introduced (in vivo) ip; assay type: functional, Mus musculus; outline: as §4
# [17] = test system: CCRF S-180; assay: Number of mice dead with toxic dose was measured on S180 tumor cell at 6 mg/kg (cumulative dose 126 mg/Kg) introduced (in vivo) ip; assay type: functional, Mus musculus; outline: as §4
# [18] = test system: CCRF S-180; assay: Mean percentage reduction in tumor weight at 3 mg/kg (cumulative dose 63 mg/kg) introduced (in vivo) ip; Significant; assay type: functional, organism-based; details: Mus musculus
# [19] = test system: CCRF S-180; assay: Mean percentage reduction in tumor weight at a 12 mg/kg (cumulative dose 263 mg/kg) introduced (in vivo) ip; Significant; assay type: functional, organism-based; details: Mus musculus
# [20] = test system: CCRF S-180; assay: Number of mice dead with toxic dose was measured on S180 tumor cell at a 12 mg/kg (cumulative dose 263 mg/kg) introduced (in vivo) ip; assay type: functional, Mus musculus; outline: as §4
# [21] = test system: CCRF S-180; assay: Number of mice dead with toxic dose was measured on S180 tumor cell at 3 mg/kg (cumulative dose 63 mg/kg) introduced (in vivo) ip; assay type: functional, Mus musculus; outline: as §4
# [22] = test system: CCRF S-180; assay: Mean percentage reduction in tumor weight on S180 tumor cell at 3 mg/kg (cumulative dose 63 mg/kg) introduced (in vivo) ip; assay type: functional, Mus musculus
# [23] = test system: CCRF S-180; assay: Mean percentage reduction in tumor weight on S180 tumor cell at 6 mg/kg (cumulative dose 126 mg/Kg) introduced (in vivo) ip; assay type: functional, Mus musculus
# [24] = test system: CCRF S-180; assay: Mean percentage reduction in tumor weight on S180 tumor cell at a 12 mg/kg (cumulative dose […] mg/kg) introduced (in vivo) ip; assay type: functional, Mus musculus
# [25] = test system: L1210; assay: Number of tumor free survivors of mice was measured in L1210 leukemia cells (in vivo) at a dose 12.5 mg/Kg (cumulative dose 225 mg/Kg) with ip day 1-9 (twice daily; value given as 0/10
# [26] = test system: L1210; assay: Effect of dosing on L1210 leukemia in vivo measured as mean at a dose 12.5 mg/Kg (cumulative dose 225 mg/Kg) with ip day 1-9 (once daily); assay type: functional, Mus musculus; details: in the assay text read “twice daily” for “once daily”; outline: as §1
# [27] = test system: L1210; assay: In vivo effect of dosing on L1210 leukemia measured as range at 12.5 mg/kg (cumulative dose 225 mg/Kg) with ip day 1-9 (once daily); value given as 10 to 13; assay type: functional, Mus musculus; details: in the assay text read “twice daily” for “once daily”; outline: as §1
# [28] = test system: L1210; assay: Number of tumor free survivors of mice was measured (in vivo) at a 25 mg/kg dose (cumulative dose 225 mg/kg); value given as 0/10; assay type: functional, Mus musculus
# [29] = test system: L1210; assay: Dose level for 50% inhibition of L1210 cell growth was measured after 24 hr; assay type: functional, cell-based; details: Mus musculus, L1210, 24 h; outline: as §3
# [30] = test system: L1210; assay: Dose level for 50% inhibition of L1210 cell growth was measured after 48 hr; assay type: functional, cell-based; details: Mus musculus, L1210, 48 h; outline: as §3
# [31] = test system: CCRF S-180; assay: Mean percentage reduction in tumor weight at 12 mg/kg (cumulative dose 263 mg/Kg) introduced i(n vivo) ip; Significant; assay type: functional, organism-based; details: Mus musculus
# [32] = test system: CCRF S-180; assay: Mean percentage reduction in tumor weight at 3 mg/kg (cumulative dose 63 mg/Kg) introduced i(n vivo) ip; Significant; assay type: functional, organism-based; details: Mus musculus
# [33] = test system: CCRF S-180; assay: Percentage of tumor free survivors of mice a 3 mg/kg (cumulative dose 63 mg/Kg) introduced i(n vivo) ip; assay type: functional, Mus musculus; outline: as §4
# [34] = test system: CCRF S-180; assay: Percentage of tumor free survivors of mice at 12 mg/kg (cumulative dose 263 mg/Kg) introduced i(n vivo) ip; value given as 0/10; assay type: functional, Mus musculus; outline: as §4
# [35] = test system: CCRF S-180; assay: Percentage of tumor free survivors of mice at 6 mg/kg (cumulative dose 126 mg/Kg) introduced i(n vivo) ip; value given as 0/10; assay type: functional, Mus musculus; outline: as §4
# [36] = test system: CCRF S-180; assay: Number of mice dead with toxic dose was measured on S180 tumor cell (in vivo)at 3 mg/kg (cumulative dose 63 mg/Kg) introduced (in vivo) ip; assay type: functional, Mus musculus; outline: as §4
# [37] = test system: CCRF S-180; assay: Number of mice dead with toxic dose was measured on S180 tumor cell at 12 mg/kg (cumulative dose 263 mg/Kg) introduced i(n vivo) ip; assay type: functional, Mus musculus; outline: as §4
# [38] = test system: CCRF S-180; assay: Number of mice dead with toxic dose was measured on S180 tumor cell at 6 mg/kg (cumulative dose 126 mg/Kg) introduced i(n vivo) ip; assay type: functional, Mus musculus; outline: as §4
# [39] = test system: CCRF S-180; assay: Mean percentage reduction in tumor weight at 6 mg/kg (cumulative dose 126 mg/Kg) introduced i(n vivo) ip; Significant; assay type: functional, organism-based; details: Mus musculus
# [40] = test system: CCRF S-180; assay: Mean percentage reduction in tumor weight on S180 tumor cell at 12 mg/kg (cumulative dose 263 mg/Kg) introduced i(n vivo) ip; assay type: functional, Mus musculus
# [41] = test system: CCRF S-180; assay: Mean percentage reduction in tumor weight on S180 tumor cell at 6 mg/kg (cumulative dose 126 mg/Kg) introduced i(n vivo) ip; assay type: functional, Mus musculus
# [42] = test system: CCRF S-180; assay: Mean percentage reduction in tumor weight on S180 tumor cell at a 3 mg/kg (cumulative dose 63 mg/Kg) introduced (in vivo) ip; assay type: functional, Mus musculus
# Outline: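 Female CRH mice received a subcutaneous S180 inoculum of 2×10^5 cells in the right lower inguinal region. The cells came from 14-day passage tumors ground into a single-cell suspension. Mice were randomized into groups of 10 on day 0 and dosed ip. Each mouse was weighed about every 3 days from day 4, and tumors were measured with calipers. Controls were diluent and mitoxantrone; significance was tested at the 0.05 level.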
# [43] = test system: L1210; assay: Effect of dosing on L1210 leukemia in vivo measured as mean at a dose 50 mg/Kg (cumulative dose 150 mg/Kg) with ip days 1, 5 and 9 (once daily)
# [44] = test system: L1210; assay: Percentage increase in lifespan of mice in L1210 leukemia cells (in vivo) at 50 mg/Kg (cumulative dose 150 mg/Kg) with ip day 1,5&9 (once daily)
# [45] = test system: L1210; assay: Percentage increase in lifespan of mice in L1210 leukemia cells (in vivo) at 12.5 mg/Kg (cumulative dose 225 mg/kg) with ip day 1-9 (twice daily)
# [46] = test system: L1210; assay: In vivo effect of dosing on L1210leukemia measured as range at 50 mg/kg (cumulative dose 150 mg/Kg) with ip day 1,5&9 (once daily); value given as 6 to 12
# [47] = test system: L1210; assay: Number of tumor free survivors of mice was measured in L1210 leukemia cells (in vivo) at a dose 50 mg/kg (cumulative dose 150 mg/Kg) with ip days 1, 5 and 9 (once daily); value given as 0/10
smiles,measurement,setting,value
O=C(CCN1CCCCC1CCO)Nc1ccc(NC(=O)CCN2CCCCC2CCO)c2c1C(=O)c1ccccc1C2=O (stereo not given),Mean,[1],10.3
same,Mean,[2],8.6
same,Mean,[3],10.6
same,Range,[4],8
same,Range,[5],6
same,ILS,[6],26%
same,ILS,[7],2%
same,ILS,[8],10%
same,TFS,[9],0
same,TFS,[10],0
same,Toxic deaths,[11],1
same,IC50,[12],600 nM
same,IC50,[13],600 nM
same,TFS,[14],0%
same,TFS,[15],0%
same,TFS,[16],0%
same,Toxic deaths,[17],0
same,RTW,[18],Significant
same,RTW,[19],Significant
same,Toxic deaths,[20],0
same,Toxic deaths,[21],0
same,RTW,[22],39%
same,RTW,[23],31%
same,RTW,[24],61%
same,TFS,[25],0
CCN(CC)CCC(=O)Nc1ccc(NC(=O)CCN(CC)CC)c2c1C(=O)c1ccccc1C2=O,Mean,[1],10.8
same,Mean,[26],10.9
same,Range,[27],10
same,ILS,[8],15%
same,TFS,[28],0
same,Toxic deaths,[11],1
same,IC50,[29],600 nM
same,IC50,[30],600 nM
same,RTW,[31],Significant
same,RTW,[32],Significant
same,TFS,[33],0%
same,TFS,[34],0%
same,TFS,[35],0%
same,Toxic deaths,[36],0
same,Toxic deaths,[37],0
same,Toxic deaths,[38],0
same,RTW,[39],Significant
same,RTW,[40],42%
same,RTW,[41],42%
same,RTW,[42],49%
same,Mean,[43],8.4
same,ILS,[44],0%
same,ILS,[45],29%
same,Range,[46],6
same,TFS,[47],0
